ChEMBL document CHEMBL4765374, “8-Alkynyl-3-nitroimidazopyridines display potent antitrypanosomal activity against both T. b. brucei and cruzi” (Eur J Med Chem, 2020)
≈ marks a conversion by molar mass, not a printed value.

What was measured:
[1] = system: Trypanosoma cruzi; experiment: Antitrypanosomal activity against Trypanosoma cruzi trypomastigotes infected in African green monkey Vero cells incubated for 120 hrs measured on day 6 cells followed by trypomastigotes release by haemocytometer-based light microscopy; assay type: functional, organism-based
Procedure, shortened: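 Vero cells, grown 2 days, were infected with T. cruzi CL Brener trypomastigotes at 3:1 parasites to host cells. After 24 h, free parasites were washed off and compounds added (0.1 to 25 µM, 2 to 4-fold dilutions) for 120 h at 37 °C. Trypomastigotes released into the medium by day 6 were pelleted and counted by haemocytometer. EC50 by non-linear regression; two independent experiments, each in triplicate.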

[2] = Selectivity index, ratio of CC50 for cytotoxicity against human HepG2 cells to EC50 for antileishmanial activity against Leishmania donovani MHOM/IN/00/DEVI promastigotes; assay type: toxicity, cell-based; settings: read-out: Selectivity Index
[3] = Tmax in Swiss albino mouse at 100 mg/kg, po; assay type: ADME, organism-based; settings: in vivo
Procedure, shortened: (§1)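 Female Swiss mice, 8 weeks, 30-32 g, given a single oral gavage at 100 mg/kg as a suspension in 5% Tween 80/95% carboxymethylcellulose 0.5% in water. Blood (100 µL) was extracted with ACN containing ornidazole as internal standard plus QuEChERS salts, then quantified by positive-ESI LC-MS/MS on a C8 column against whole-blood calibration standards (5 to 1,000 ng/mL).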

[4] = system: Trypanosoma brucei brucei; experiment: […] activity against Trypanosoma brucei brucei AnTat 1.9 measured after 74 hrs by Alamar blue assay; assay type: functional, organism-based; settings: AnTat 1.9, 74 h
Procedure, shortened: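 Bloodstream T. b. brucei AnTat 1.9 grown at 37 °C, 5% CO₂ in MEM with Earle's salts plus mercaptoethanol, L-cysteine, bathocuproine sulfate and 20% heat-inactivated horse serum. Seeded at 2000 parasites/100 µL and exposed in duplicate to compounds in DMSO for 69 h. Alamar Blue then added for 5 h, fluorescence read at ex 530/em 590 nm. EC50 by nonlinear regression from three independent experiments.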

[5] = system: Leishmania donovani; experiment: Antileishmanial activity against wild type Leishmania donovani BOB (MHOM/SD/62/1S-CL2D) promastigotes incubated for 72 hrs by resazurin dye based assay; assay type: functional, organism-based
Procedure, shortened: (§2)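 Clonal L. donovani LdBOB promastigotes grown at 26 °C in modified M199; NTR1- and NTR2-overexpressing lines maintained with nourseothricin (100 µg/mL). Triplicate 10 mL cultures seeded at 5×10^4 parasites/mL with drug for 72 h; 200 µL aliquots then given 50 µM resazurin, fluorescence (ex 528/em 590 nm) after 4 h more. EC50 from slope-factor equation; experiments repeated at least twice, mean plus standard deviation.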

[6] = Selectivity index, ratio of CC50 for human HepG2 cells to EC50 for Trypanosoma brucei brucei AnTat 1.9; assay type: toxicity; settings: read-out: Selectivity Index
[7] = Microsomal stability in CD-1 mouse liver microsomes assessed as half life measured after 40 mins in presence of NADPH by LC-MS/MS analysis; assay type: ADME, Microsome
Procedure, shortened: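 Female CD-1 mouse microsomes incubated in duplicate at 37 °C in 50 mM phosphate buffer, pH 7.4, with MgCl₂, NADP, glucose-6-phosphate and G6P dehydrogenase. […] Propranolol as reference.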

[8] = Cytotoxicity against human HepG2 cells assessed as reduction in cell viability after 72 hrs by MTT assay; assay type: cell-based
[9] = Clearance in Swiss albino mouse at 100 mg/kg, po; assay type: ADME, organism-based; settings: in vivo; procedure, shortened: as §1
[10] = system: Leishmania donovani; experiment: Antileishmanial activity against Leishmania donovani BOB (MHOM/SD/62/1S-CL2D) promastigotes overexpressing NTR1 incubated for 72 hrs by resazurin dye based assay; assay type: functional, organism-based; procedure, shortened: as §2
[11] = system: HepG2; experiment: Genotoxicity in human HepG2 cells assessed as induction of DNA damage at 20 to 30 uM incubated for 2 to 72 hrs by alkaline comet assay; assay type: toxicity, cell-based; settings: hepg2, 30 µM, dose lower 20 µM, time lower 2 hrs, dose upper 30 µM, time upper 72 hrs
Procedure, shortened: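 HepG2 cells exposed for 2 or 72 h at 20 or 30 µM, then trypsinized and embedded in 0.7% low-melting agarose. Lysis 18 h at 4 °C, pH 10; alkaline electrophoresis (pH >13) for 24 min at 0.8 V/cm. Gels stained with SYBR Gold and imaged. % tail DNA is the median of 50 cells per deposit, three deposits per sample.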

[12] = system: THP-1; experiment: Cytotoxicity against human THP-1 cells assessed as reduction in cell viability after 72 hrs by MTT assay; assay type: functional
Procedure, shortened: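 THP-1 cells at 5×10⁴ cells/mL in complete RPMI were exposed in duplicate to compounds in DMSO (final <0.5%) for 72 h at 37 °C. MTT at 0.5 mg/mL for 2 h, formazan dissolved in DMSO, absorbance read at 570 nm with 630 nm reference. CC50 from the dose-response curve, mean of three independent experiments.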

[13] = Solubility of the compound in aqueous medium at highest dose; assay type: physicochemical; settings: buffer
[14] = Effective permeability of the compound at pH 7.4 incubated for 4 hrs by PAMPA-BBB assay; assay type: ADME; settings: read-out: permeability
Procedure, shortened: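 Compound diluted from a 20 mM DMSO stock to 100 µM in Prisma HT buffer pH 7.4 and placed in the donor wells. Acceptor membrane coated with BBB-1 lipid, with Brain Sink Buffer in the acceptor wells. Plates incubated 4 h at room temperature without stirring, then read by UV-visible spectra to give Pe. Corticosterone and theophylline served as high and low permeability standards; n=6.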

[15] = Genotoxicity in Salmonella typhimurium at 2.5 mM incubated for 48 hrs by Ames test; assay type: toxicity; settings: salmonella enterica subsp. enterica serovar typhimurium, 2500 µM
Procedure, shortened: (§3)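 Liquid pre-incubation Ames test using S. typhimurium TA97a, TA98, TA100 and TA102 grown overnight in nutrient broth. Cultures were incubated with compound (5-50 mM DMSO stock) and 4% S9 mix for 1 h at 37 °C, then plated in top agar on minimal agar for 48 h at 37 °C in the dark, in duplicate. Positive result: a two-fold rise in revertants over the spontaneous count. Benzo[a]pyrene with S9 as positive control.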

[16] = system: Leishmania donovani; experiment: Antileishmanial activity against Leishmania donovani MHOM/IN/00/DEVI promastigotes assessed as inhibition of metabolic activity measured after 72 hrs by MTT assay; assay type: functional, organism-based
Procedure, shortened: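 L. donovani MHOM/IN/00/DEVI promastigotes grown in Schneider's medium with 20% FCS at 27 °C. Log-phase parasites at 10⁶/mL were exposed in duplicate to serial compound concentrations in DMSO (final <0.5%) for 72 h at 27 °C. MTT was added for 4 h and absorbance read at 570 nm. EC50 from non-linear regression, mean of at least three independent experiments.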

[17] = target: Albumin (Homo sapiens, UniProt P02768); experiment: Protein binding to human albumin by LC-MS analysis; assay type: ADME; settings: read-out: PB (converted)
Albumin, sequence (P02768 whole entry): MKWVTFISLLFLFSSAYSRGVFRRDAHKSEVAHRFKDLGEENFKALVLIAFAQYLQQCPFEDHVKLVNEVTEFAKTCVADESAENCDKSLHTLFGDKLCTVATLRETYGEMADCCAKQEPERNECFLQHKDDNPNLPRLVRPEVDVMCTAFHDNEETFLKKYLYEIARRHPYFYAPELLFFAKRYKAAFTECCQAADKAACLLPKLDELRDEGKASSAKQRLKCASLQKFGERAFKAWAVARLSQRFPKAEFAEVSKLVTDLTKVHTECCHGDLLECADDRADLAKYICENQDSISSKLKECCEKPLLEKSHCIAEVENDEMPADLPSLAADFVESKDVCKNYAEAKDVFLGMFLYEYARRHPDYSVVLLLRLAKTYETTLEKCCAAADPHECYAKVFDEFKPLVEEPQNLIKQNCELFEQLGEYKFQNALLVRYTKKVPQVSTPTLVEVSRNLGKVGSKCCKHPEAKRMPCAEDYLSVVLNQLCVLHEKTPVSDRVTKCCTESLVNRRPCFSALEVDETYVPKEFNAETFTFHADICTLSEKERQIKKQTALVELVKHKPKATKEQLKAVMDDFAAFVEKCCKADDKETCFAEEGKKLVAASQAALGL
Procedure, shortened: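 Plasma spiked with compound was dialysed at 37 °C in triplicate against phosphate buffer pH 7.2 for 4 h at 300 rpm. Both compartments were sampled and quantified by LC-MS using propranolol as internal standard. Unbound fraction taken from the plasma and buffer peak ratios; recovery checked with a non-incubated spiked plasma.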

[18] = system: Trypanosoma brucei brucei; experiment: Antitrypanosomal activity against bloodstream form of wild type Trypanosoma brucei brucei S427 trypomastigotes incubated for 72 hrs; assay type: functional, organism-based; settings: S427, 72 h
Procedure, shortened: (§4)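 Bloodstream-form T. brucei 'single marker' S427 cultured at 37 °C in HMI9-T with 2.5 µg/mL G418. The NTR1-overexpressing line was kept with 2.5 µg/mL phleomycin and induced with 1 µg/mL tetracycline 48 h before testing. Triplicate cultures seeded at 1×10^5 cells/mL with inhibitor. Cell densities counted after 72 h. EC50 from slope-factor equation.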

[19] = AUC (0 to infinity) in Swiss albino mouse at 100 mg/kg, po; assay type: ADME, organism-based; design: time infinity, route oral, dose 100 mg/kg; settings: in vivo; procedure, shortened: as §1
[20] = Thermodynamic solubility of the compound in phosphate buffer at pH 7.4 by shake flask method; assay type: physicochemical; settings: read-out: Therm_solubility
Procedure, shortened: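 Miniaturized shake-flask method: a 20 mM DMSO stock was diluted into phosphate buffer pH 7.4 (n=3), sonicated and shaken for 24 h at room temperature, then centrifuged. Supernatant was mixed 1:1 with acetonitrile and quantified by UV spectrophotometry at the compound's λmax against a calibration curve.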

[21] = system: Leishmania donovani; experiment: Antileishmanial activity against Leishmania donovani BOB (MHOM/SD/62/1S-CL2D) promastigotes overexpressing NTR2 incubated for 72 hrs by resazurin dye based assay; assay type: functional, organism-based; procedure, shortened: as §2
[22] = Half life in Swiss albino mouse plasma at 100 mg/kg, po; assay type: ADME, organism-based; procedure, shortened: as §1
[23] = Genotoxicity in Salmonella typhimurium at 0.25 mM incubated for 48 hrs by Ames test; assay type: toxicity; settings: salmonella enterica subsp. enterica serovar typhimurium, 250 µM; procedure, shortened: as §3
[24] = system: Trypanosoma brucei brucei; experiment: Antitrypanosomal activity against bloodstream form of Trypanosoma brucei brucei S427 trypomastigotes overexpressing NTR incubated for 72 hrs; assay type: functional, organism-based; settings: S427, 72 h; procedure, shortened: as §4
[25] = Cmax in Swiss albino mouse at 100 mg/kg, po; assay type: ADME, organism-based; design: route oral, dose 100 mg/kg; settings: in vivo; procedure, shortened: as §1

Q: Which EC50 [1] does the source give for `O=[N+]([O-])c1c(CS(=O)(=O)c2ccccc2)nc2c(C#CCCO)cc(Cl)cn12` here?
A: Its EC50 is 1200 nM.

Q: And the selectivity ratio [2]?
A: The selectivity ratio was over 16.9.

Q: And the Tmax [3]?
A: Its Tmax is 49.8 min.

Q: And the EC50 [4]?
A: The EC50 was 70 nM.

Q: And the EC50 [5]?
A: Its EC50 is 21400 nM.

Q: What about the selectivity ratio [6] of the same compound?
A: Its selectivity ratio is over 1790.

Q: What about the half-life [7] of the same compound?
A: Its half-life is 16 min.

Q: And the CC50 at 72 h [8]?
A: Its CC50 at 72 h is over 125000 nM.

Q: And the CL/F [9]?
A: Its CL/F is 0.0407 mL/min.

Q: And the EC50 [10]?
A: Its EC50 is 500 nM.

Q: What about the Activity [11] of the same compound?
A: The Activity was “Non-Toxic”.

Q: What about the CC50 [12] of the same compound?
A: The CC50 was over 100000 nM.

Q: And the solubility [13]?
A: The solubility was “Insoluble”.

Q: What about the Papp at 4 h [14] of the same compound?
A: The Papp at 4 h was 34.6 ×10⁻⁶ cm/s.

Q: And the Activity [15]?
A: Its Activity is “Toxic”.

Q: What about the EC50 [16] of the same compound?
A: Its EC50 is 7400 nM.

Q: And the fraction unbound [17]?
A: The fraction unbound was 0.015.

Q: And the EC50 [18]?
A: Its EC50 is 124 nM.

Q: And the AUC(0-inf) [19]?
A: Its AUC(0-inf) is 1430 ng·h/mL.

Q: What about the solubility thermodynamic [20] of the same compound?
A: Its solubility thermodynamic is 70.7 µM (≈ 29.7 µg/mL).

Q: What about the EC50 [21] of the same compound?
A: The EC50 was 24500 nM.

Q: What about the half-life [22] of the same compound?
A: Its half-life is 601 min.

Q: What about the Activity [23] of the same compound?
A: The Activity was “Toxic”.

Q: What about the EC50 [24] of the same compound?
A: The EC50 was 26.5 nM.

Q: What about the Cmax [25] of the same compound?
A: Its Cmax is 394 ng/mL.
